Experimental data as given in ChEMBL document CHEMBL3877293, “Synthesis and Antineoplastic Evaluation of Novel Unsymmetrical 1,3,4-Oxadiazoles” (J Med Chem, 2016).
pIC50: −log10 of the molar value. Calls of active or inactive are those of the source. No cut-off for these calls is given here.

Columns and labels:
[1] = Cell cycle arrest in human NB1 hTERT cells assessed as G2/M phase accumulation at 1 uM after 72 hrs by propidium iodide staining based flow cytometry (reference value: 23.9%); assay type: functional
[2] = Cell cycle arrest in human NB1 hTERT cells assessed as S phase accumulation at 1 uM after 72 hrs by propidium iodide staining based flow cytometry (reference value: 3.6%); assay type: functional
[3] = Cell cycle arrest in human NB1 hTERT cells assessed as G1 phase accumulation at 1 uM after 24 hrs by propidium iodide staining based flow cytometry (reference value: 52.3%); assay type: functional
[4] = Cell cycle arrest in human MCF7 cells assessed as G2/M phase accumulation at 1 uM after 24 hrs by propidium iodide staining based flow cytometry (reference value: 24.2 +/- 1.62%); assay type: functional
[5] = Cell cycle arrest in human NCI-H1299 cells assessed as G1 phase accumulation at 1 uM after 48 hrs by propidium iodide staining based flow cytometry (reference value: 81%); assay type: functional
[6] = Cell cycle arrest in human MCF7 cells assessed as S phase accumulation at 1 uM after 24 hrs by propidium iodide staining based flow cytometry (reference value: 21.7 +/- 1.42%); assay type: functional
[7] = Induction of apoptosis in human NB1 hTERT cells assessed as early apoptotic cells at 5 uM after 72 hrs by Annexin-V FITC/propidium iodide staining based flow cytometry (reference value: 0.6%); assay type: functional
[8] = Cell cycle arrest in human NB1 hTERT cells assessed as S phase accumulation at 1 uM after 24 hrs by propidium iodide staining based flow cytometry (reference value: 11.8%); assay type: functional
[9] = Antiproliferative activity against human HeLa cells after 72 hrs by XTT assay; assay type: functional, cell-based
Procedure, shortened: (§1)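 Cells plated at 1500–2000 per well by doubling time, treated after 24 h with a concentration series in six triplicate wells, and incubated 72 h without a medium change. XTT reagent was then added for 4 h at 37 °C and absorbance read at 490 nm. IC50 is the concentration halving absorbance versus untreated cells. Experiments run in triplicate.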

[10] = Cell cycle arrest in human NCI-H1299 cells assessed as sub G1 phase accumulation at 1 uM after 48 hrs by propidium iodide staining based flow cytometry relative to control; assay type: functional
HeLa [11] = test: Induction of apoptosis in human HeLa cells assessed as necrotic cells at 5 uM after 48 hrs by Annexin-V FITC/propidium iodide staining based flow cytometry (reference value: 2.3%); assay type: functional
[12] = Induction of apoptosis in human NB1 hTERT cells assessed as live cells at 5 uM after 72 hrs by Annexin-V FITC/propidium iodide staining based flow cytometry (reference value: 93.2%); assay type: functional
HeLa [13] = test: Disruption of beta-tubulin network in human HeLa cells assessed as induction of abnormal cell division at 1 uM after 24 hrs by DAPI staining based immunofluorescence microscopic analysis
[14] = Antiproliferative activity against human MRC5 cells after 72 hrs by XTT assay; assay type: cell-based; conditions: MRC5, 72 h; procedure, shortened: as §1
[15] = Cell cycle arrest in human NB1 hTERT cells assessed as G1 phase accumulation at 1 uM after 72 hrs by propidium iodide staining based flow cytometry (reference value: 72.5%); assay type: functional
[16] = Cell cycle arrest in human SH-SY5Y cells assessed as subG1 phase accumulation at 1 uM after 24 hrs by propidium iodide staining based flow cytometry relative to DMSO control; assay type: functional
[17] = Cell cycle arrest in human SH-SY5Y cells assessed as S phase accumulation at 1 uM after 24 hrs by propidium iodide staining based flow cytometry (reference value: 14.3 +/- 1.52%); assay type: functional
HeLa [18] = test: Selectivity ratio of IC50 for human MCF7 cells to IC50 for human HeLa cells; assay type: functional
Procedure, shortened: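 XTT viability: 1500–2000 cells/well plated by doubling time; compounds added after 24 h, then 72 h further culture without medium change. XTT reagent 4 h at 37 °C, absorbance read at 490 nm. IC50 is the concentration halving absorbance versus untreated cells; triplicate experiments. Ratio is MCF7 IC50 divided by IC50 in the named line.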

A549 [19] = test: Induction of apoptosis in human A549 cells assessed as late apoptotic cells at 5 uM after 72 hrs by Annexin-V FITC/propidium iodide staining based flow cytometry (reference value: 5.2%); assay type: functional
[20] = Cell cycle arrest in human NB-1 cells assessed as S phase accumulation at 1 uM after 48 hrs by propidium iodide staining based flow cytometry (reference value: 1.7%); conditions: nb1, 48 h
[21] = Antiproliferative activity against human RD cells after 72 hrs by XTT assay; assay type: functional, cell-based; procedure, shortened: as §1
A549 [22] = test: Induction of apoptosis in human A549 cells assessed as necrotic cells at 5 uM after 72 hrs by Annexin-V FITC/propidium iodide staining based flow cytometry (reference value: 1.6%); assay type: functional
[23] = Cell cycle arrest in human MCF7 cells assessed as G2/M phase accumulation at 1 uM after 144 hrs by propidium iodide staining based flow cytometry (reference value: 16.3%); assay type: functional
[24] = Cell cycle arrest in human HeLa cells assessed as G1 phase accumulation at 1 uM after 8 hrs by propidium iodide staining based flow cytometry (reference value: 62.7%); assay type: functional
[25] = Cell cycle arrest in human NCI-H1299 cells assessed as G1 phase accumulation at 1 uM after 24 hrs by propidium iodide staining based flow cytometry (reference value: 61.2 +/- 1.69%); assay type: functional
[26] = Cell cycle arrest in human LAN1 cells assessed as G1 phase accumulation at 1 uM after 24 hrs by propidium iodide staining based flow cytometry (reference value: 60.3 +/- 1.82%); assay type: functional
[27] = Cell cycle arrest in human SK-N-AS cells assessed as S phase accumulation at 1 uM after 24 hrs by propidium iodide staining based flow cytometry (reference value: 21.3 +/- 1.14%); assay type: functional
[28] = Cell cycle arrest in human Kelly cells assessed as subG1 phase accumulation at 1 uM after 24 hrs by propidium iodide staining based flow cytometry relative to DMSO control; assay type: functional
[29] = Cell cycle arrest in human NB-1 cells assessed as G2/M phase accumulation at 1 uM after 72 hrs by propidium iodide staining based flow cytometry (reference value: 15.8%); conditions: nb1, 72 h
[30] = Cell cycle arrest in human NCI-H1299 cells assessed as G2/M phase accumulation at 1 uM after 48 hrs by propidium iodide staining based flow cytometry (reference value: 11.8%); assay type: functional
[31] = Antiproliferative activity against human A549 cells after 72 hrs by XTT assay; assay type: functional, cell-based; conditions: A549, 72 h; procedure, shortened: as §1
[32] = Cell cycle arrest in human HeLa cells assessed as G2/M phase accumulation at 1 uM after 8 hrs by propidium iodide staining based flow cytometry (reference value: 18.1%); assay type: functional
[33] = Cell cycle arrest in human NB-1 cells assessed as G1 phase accumulation at 1 uM after 48 hrs by propidium iodide staining based flow cytometry (reference value: 85.9%); conditions: nb1, 48 h
[34] = Cell cycle arrest in human MCF7 cells assessed as G1 phase accumulation at 1 uM after 24 hrs by propidium iodide staining based flow cytometry (reference value: 54.1 +/- 1.52%); assay type: functional

Cc1[nH]c2c(c1-c1nnc(-c3ccccc3)o1)Cc1ccccc1-2
Activity [1]: 20.8%
Activity [2]: 8.3%
Activity [3]: 58.8%
Activity [4]: 59.5 to 78.1%
Activity [5]: 34.3%
Activity [6]: 6.3 to 10.4%
Activity [7]: 3.8%
Activity [8]: 12.3%
pIC50 [9]: 7.30
Activity [10]: 13.4%
Activity (HeLa [11]): 4.3%
Activity [12]: 81%
Activity (HeLa [13]): Active
pIC50 [14]: 6.72
Activity [15]: 45.6%
Activity [16]: 15.7%
Activity [17]: 15.6%
Ratio IC50 (HeLa [18]): 28 - 34
Activity (A549 [19]): 41.7%
Activity [20]: 2.4%
pIC50 [21]: 7.22
Activity (A549 [22]): 4.6%
Activity [23]: 79.9%
Activity [24]: 32.5%
Activity [25]: 17.8%
Activity [26]: 11.8%
Activity [27]: 9.9%
Activity [28]: 13.4%
Activity [29]: 18.1%
Activity [30]: 42.9%
pIC50 [31]: 6.62
Activity [32]: 45.3%
Activity [33]: 82.6%
Activity [34]: 15.7 to 30.1%
